Statin myotox sup: suppressors of statin myotoxicity in C2C12 myotubes, primary screen, cell-based, single point, plate reader | C2C12 myotubes + simvastatin, ATP luminescence, 48 h; scaled: DMSO 0, geranylgeraniol control 100 | 330,000 compounds, 0.78% hits | rescue of ATP level, % at 7.49 µM;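 active = mean ATP rescue above about 67%, or every replicate alone reaching that limit, limit read from the data, passing the limit was not always enough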;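 also: myotubes were challenged with 10 µM simvastatin during compound exposure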
Xi reactivation: activators of inactive X chromosome reactivation, primary screen, imaging, XiGFP fibroblasts, GFP high-content imaging, set 2 | XiGFP mouse fibroblasts, % GFP-positive cells imaging, 3 d; cells co-treated with 5-aza-dC sensitizer; scaled so ellipticine positive control = 100% | AID 743238, 2013 | 360,000 compounds, 0.055% hits | activation, % at 7.58 µM;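 active = mean normalized replicate activation at least 10% and every replicate at or above 10%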;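 also: 0% = median of on-plate neutral control wells and 100% = ellipticine 6 µM median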
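Material: SV40-immortalized XiGFP fibroblast cells, line 68-5-11 | Buffer or medium: DMEM containing 5-aza-dC | Dosing: One concentration, pinned | Times: 3 d treatment, 15 min room-temperature fixation | Controls: Ellipticine 6 µM positive control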
FGF22 binding-1: binders of human FGF22 protein, primary screen, FGF22 synaptogenesis inhibitor project, biophysical, thermal shift, single point; recombinant FGF22 thermal shift, SYPRO orange fluorescence; percent of sucrose octasulfate shift, DMSO zero; activity (Tm shift, normalised), % at 9.99 µM; AID 651658, 2012; 340,000 compounds, 1.5% hits; Fibroblast growth factor 22 (Homo sapiens), Q9HCT0;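 active = mean Tm shift, scaled 0 neutral to 100 positive control, at about 1.3% or above, every replicate too, limit read from the data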
E-selectin induc: E-selectin induction in HUVECs, primary screen, imaging, HUVEC, immunofluorescence imaging, single point. P16581. normalized: neutral wells 0, TNF-alpha wells 100. activation, % at 7.58 µM. 260,000 compounds, 0.37% hits;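 active = mean E-selectin-positive cell signal at least 10% of the positive control, reached in at least 60% of replicates, without over 20% cell loss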
Target sequence (P16581 whole entry, looked up): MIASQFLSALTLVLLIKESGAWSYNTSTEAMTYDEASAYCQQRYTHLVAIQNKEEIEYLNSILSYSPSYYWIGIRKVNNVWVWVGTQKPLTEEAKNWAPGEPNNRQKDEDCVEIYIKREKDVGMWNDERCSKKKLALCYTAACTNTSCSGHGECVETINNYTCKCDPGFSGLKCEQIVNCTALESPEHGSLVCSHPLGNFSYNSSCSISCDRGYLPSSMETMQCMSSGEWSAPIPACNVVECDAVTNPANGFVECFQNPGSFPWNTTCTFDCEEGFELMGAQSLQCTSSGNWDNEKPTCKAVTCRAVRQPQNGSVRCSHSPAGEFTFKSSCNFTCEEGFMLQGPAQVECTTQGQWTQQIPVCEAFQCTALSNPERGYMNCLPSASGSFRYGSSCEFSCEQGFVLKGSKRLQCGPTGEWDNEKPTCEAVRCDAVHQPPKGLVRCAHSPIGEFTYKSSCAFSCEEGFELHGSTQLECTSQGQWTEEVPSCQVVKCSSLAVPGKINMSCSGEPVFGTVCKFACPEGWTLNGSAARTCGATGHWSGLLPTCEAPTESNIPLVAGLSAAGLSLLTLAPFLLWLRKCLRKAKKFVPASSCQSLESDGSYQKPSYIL
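Assay system: HUVEC, human umbilical vein endothelial cells / Amount: 3,000 HUVEC/well / Controls: TNF-alpha positive control, DMSO neutral control / Compound dosing: single concentration / Medium: EGM-2 over gelatin coat / Evaluation: percent E-selectin-positive cells / Signal: immunofluorescence imaging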
DENV2 CPE rescue: inhibitors of DENV2 cytopathic effect, primary screen, cell-based, plate reader, single concentration; DENV2-infected cells, cytopathic effect rescue; CPE inhibition, % at 9.99 µM; 350,000 compounds, 1.7% hits; AID 651640, 2012; in the data active = CPE inhibition above about 20%, passing the limit was not always enough; tested in BHK-21 cells;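 also: 0% = median of neutral control wells and 100% = median of positive control wells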
PglD inh: C. jejuni PglD acetyltransferase inhibitors, primary screen, biochemical, DTNB colorimetric, single point; UDP-N-acetylbacillosamine N-acetyltransferase PglD (Campylobacter jejuni); 360,000 compounds, 0.098% hits; purified PglD enzyme, DTNB colorimetric CoA detection; inhibition, % at 12.5 µM; in the data active = inhibition above about 16%, passing the limit was not always enough
FGF22 binding-2: binders of human FGF22 protein, dose response, FGF22 synaptogenesis inhibitor project, biophysical, thermal shift, cherry-pick retest | shares compounds with FGF22 binding-1 | recombinant FGF22 thermal shift, SYPRO orange fluorescence | thermal shift activity, °C (ΔTm) at 38 µM | 1,000 compounds, 2% hits;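 active = fitted rise in melting shift crosses a set limit at or below the top valid dose tested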
FGF22 TSA DP: binders of human FGF22 protein, dose response, FGF22 synaptogenesis inhibitor project, biophysical, thermal shift, dry powder; shares compounds with FGF22 binding-1; Thermal shift assay, SYPRO orange, melting temperature shift; Tm shift (activity), % at 38 µM; 50 tested, under 10 active;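 active = compounds whose fitted dose curve of melting temperature shift rises past a set threshold within the tested doses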
TSA no protein: compound-only thermal shift signal without protein, dose response, artefact control for FGF22 binder project, biochemical, cherry-picked samples, RT-PCR instrument | shares compounds with FGF22 binding-1 | compound-only SYPRO orange thermal shift counter-screen, no protein | AC50, µM (top dose mostly 38 µM) | 1,000 compounds, 2% hits | AID 743019, 2013;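 active = rising signal whose fitted curve reaches the 0.54 level within the top valid dose, showing a melting point, actives reach about 13 µM in these data; inactive = the rest, including activity in the opposite direction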; also: value is where the raw curve crosses a fixed level and not half-maximal
* = called active by the depositor; i = inactive; nt = no result shown; [ ] = dose if it differs, or a comment. Compounds with a hit are over-represented: about 3.3% of the library has one in this group of screens.

SMILES	Statin myotox sup	Xi reactivation	FGF22 binding-1	E-selectin induc	DENV2 CPE rescue	PglD inh	FGF22 binding-2	TSA no protein	others
O=C(N/N=C/c1c[nH]c2ccccc12)c1cccs1	nt	0	2.2*	0	46*	-3	nt	i	FGF22 TSA DP=0
OCCC1CN(Cc2nc3c(s2)CCCC3)CCN1Cc1ccccc1 (stereo not given)	9	0	0	0	-10	2	nt	nt
CC(C)NC(=O)N1C[C@H]2[C@@H](c3ccccc31)[C@H](CO)N2C(=O)c1cccnc1	-1	0	1.3*	0	4	2	-0.023	i
C[C@H](CO)N1C[C@H](C)[C@@H](CN(C)C(=O)Nc2ccccc2)Oc2ccc(NC(=O)Cn3cnnn3)cc2CC1=O	22	0	0	0	5	-1	nt	nt
CCC(=O)N1CC2(CCN(Cc3nccs3)CC2)c2c(n(C)c3cc(OC)ccc23)[C@@H]1CO	nt	0	1.3*	1	4	nt	0.14	i
OCC1(Cc2ccc(Cl)cc2)CCN(Cc2ccc3nsnc3c2)CC1	1	0	0	0	nt	-3	nt	nt
O=C(Nc1ccc(Cl)cc1)N[C@H]1CC[C@H](CCNC(=O)c2cc(Cl)cc(Cl)c2)O[C@@H]1CO	nt	-1	2.5*	3	-11	nt	-0.3	i
C[C@@H]1CN([C@H](C)CO)S(=O)(=O)c2ccc(Br)cc2O[C@H]1CN(C)Cc1ccccc1	-86	-1	0	0	-25	-1	nt	nt
COc1ccc(S(=O)(=O)N(C)C[C@@H]2OCCCC[C@H](C)Oc3ccc(NC(=O)Nc4cccc5ccccc45)cc3C(=O)N([C@H](C)CO)C[C@@H]2C)cc1	nt	-1	0	1	5	7	nt	nt
CCOC(=O)c1[nH]c2ccc(OC)cc2c1NC(=O)c1ccc2c(c1)OCO2	2	nt	nt	nt	nt	3	nt	nt
O=[N+]([O-])c1cccc(S(=O)(=O)Nc2ccc(S(=O)(=O)Nc3nccs3)cc2)c1	-3	0	1.6*	0	-1	-2	0.084	i
O=C(N[C@H]1CC[C@@H](CCNC(=O)C2CC2)O[C@@H]1CO)c1ccccn1	3	0	1	0	-6	1	nt	nt
CN1CCN(C(=O)C[C@@H]2CC[C@H]3[C@@H](COC[C@H](O)CN3CC3CCCCC3)O2)CC1	8	nt	24*	nt	-13	2	0.1	i
Cc1noc(C)c1NC(=O)Nc1cccc2c1O[C@H](CN(C)S(=O)(=O)c1cccs1)[C@@H](C)CN([C@@H](C)CO)C2=O	33	-1	0	0	-2	8	nt	nt
Cc1nn(-c2ccccc2)c(Cl)c1/C=N/NC(=O)c1cccnc1	nt	0	17*	0	-4	nt	0.11	i
CN(C[C@H]1N[C@@H](CO)[C@@H]1c1ccc(-c2cccc(F)c2)cc1)S(C)(=O)=O	-4	0	0	0	-12	1	nt	nt
COc1ccc(NC(=O)c2[nH]ncc2[N+](=O)[O-])cc1	nt	0	1.4*	2	9	nt	-0.16	i
O=C(Nc1ccc(F)cc1)N1C[C@H]2[C@@H](c3ccccc31)[C@@H](CO)N2C(=O)c1ccc(F)cc1	-4	0	0	0	6	3	nt	nt
CCOc1ccc2[nH]cc(S(=O)(=O)c3ccc(Cl)cc3)c(=O)c2c1	nt	0	0	nt	-2	nt	nt	nt
CCCNC(=O)N1[C@@H]2CN(C(=O)c3ccccc3)c3ccccc3[C@@H]2[C@@H]1CO	-3	0	1.8*	1	nt	2	0.23[42 µM]	i

High-throughput results deposited in PubChem by Broad Institute.
